Bioassay records deposited in PubChem BioAssay by SRMLSC.
The entries come from a sample that favours hits as a whole.
Lung fibro prol – blocks proliferation of human lung fibroblasts. AID 719. 85,000 tested, 1.1% active. LL 47 human lung fibroblast viability, ATP luminescence; stronger effect = lower value. viability, % at 10 µM;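 active = viability at or below 50% in the single dose screen; inactive = viability above 50%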;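 note: compound exposure lasted 72 h before the ATP readout; 100% = median luminescence of untreated cell-only wells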
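Signal: luminescent ATP detection, CellTiter-Glo; assay system: LL 47 human lung fibroblasts; input: 1,150 cells/well; incubation: overnight cell rest, 72 h compound treatment at 37 °C; measure: % viability versus median cells-only luminescence; medium: IMEM growth medium with 15% fetal bovine serum; dosing: compound addition at 0.1% DMSO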
HCT116 bCat-KO – beta-catenin-lacking colon tumor cell growth suppression; HCT116 beta-catenin knockout viability, CellTiter-Glo, 60 h; stronger effect = lower value; viability, % at 10 µM; 140,000 tested, 1.5% active; AID 818;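 active = viability at or under a set limit, the compound median less 4 SD, cut at about 6% in these data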;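 note: 0% = Hyamine 1622 control at 20 µM and 100% = untreated cell control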
HUVEC prolif 384 – human endothelial cell proliferation inhibition; HUVEC proliferation, CellTiter-Glo luminescence, 72 h; stronger effect = lower value; viability, % at 10 µM (by protocol); 86,000 tested, 1.1% active; AID 648;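 active = viability at or below 30%; inactive = viability above 30%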;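 note: 100% = median luminescence of DMSO-only cell control wells on each plate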
PTEN del growth – suppresses growth of cells with PTEN deletion; HCT116 PTEN-null viability, CellTiter-Glo, 60 h; stronger effect = lower value; viability, % at 10 µM; 140,000 tested, 1.2% active;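 active = viability at or below a set limit, 4 SD under the median of all tested compounds, cut at about 3.7% in these data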;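 note: PTEN knockout HCT116 line with beta catenin targeted HCT116 as companion control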
H69AR growth 86K – growth inhibitors of human H69AR lung tumor cells; H69AR lung tumor viability, ATP luminescence, 72 h; stronger effect = lower value; viability, % at 10 µM; 85,000 tested, 6% active; AID 598;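 active = viability at or below 40%; inactive = viability above 40%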;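 note: multidrug resistant small cell line overexpressing MRP-1 efflux transporter; 100% = mean luminescence of untreated control wells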
* marks the source's active call; other numbers are inactive results; . = not tested or not shown.

SMILES | Lung fibro prol | HCT116 bCat-KO | HUVEC prolif 384 | PTEN del growth | H69AR growth 86K
O=C(NNC(=S)Nc1ccccc1)c1ccco1 | . | 95 | . | 98 | .
CCc1nc(SCCO)c2oc3ccccc3c2n1 | 91 | 97 | 89 | 87 | 90
Nc1nonc1-c1nc2ccccc2n1CC(=O)NC1CCCC1 | 99 | 87 | 96 | 91 | 87
CCOC(=O)C(NC(=O)c1cccc(Cl)c1)(Nc1nnc(C)s1)C(F)(F)F (stereo not drawn) | . | 94 | . | 100 | .
O=C(CSc1nnc(Cc2ccccc2)n1Cc1ccco1)NC12CC3CC(CC(C3)C1)C2 | 91 | 76 | 97 | 78 | 71
Cc1nc2ccccc2c(=O)n1/N=C/c1c(O)ccc2oc3c(c12)CCCC3 | 64 | 4.9* | 77 | 3.0* | 65
CC(C)C(C)NC(=O)CSc1nc2scc(-c3ccco3)c2c(=O)n1-c1ccccc1 (stereo not drawn) | 88 | 97 | 94 | 98 | 78
COc1ccc(N(C(=O)Cc2cccs2)C(C(=O)NC2CCCCC2)c2cccn2C)cc1OC (stereo not drawn) | 95 | 94 | 92 | 81 | 76
CN1CCN(C(=S)Nc2cccc(Cl)c2)CC1 | . | 100 | . | 93 | .
CNC(=O)/C=C1\NC(C)(C)Cc2c1ccc1ccccc21 | 89 | 55 | 80 | 56 | 23*
CC(CC(=O)Nc1nc2ccccc2[nH]1)c1ccccc1 (stereo not drawn) | 91 | 71 | 88 | 70 | 12*
COc1ccc(CNC(=O)c2c(C)oc3c2C(=O)c2ccccc2C3=O)cc1 | . | 1.3* | . | 1.3* | .
Cc1cc(C)c(OCCN2C(=O)NC(C)(C)C2=O)c(Cl)c1 | 100 | 86 | 102 | 97 | 95
COc1cc(C(=O)OCC(=O)c2cc(C)n(C)c2C)cc(NC(=O)c2ccco2)c1OC | 84 | 87 | 27* | 88 | 11*
C[C@@H]1C(=O)O[C@@H]2CC34[C@H]5C[C@@H](C(C)(C)C)C36[C@H](OC(=O)[C@@H]6O)OC4(C(=O)O5)[C@@]12O (stereo partly drawn) | . | 100 | . | 96 | .
COc1cc2c(cc1Cl)/C(=C\CCN(C)C)c1ccccc1S2 | . | 13 | . | 13 | .
COc1ccc(N(CC(=O)N2CCc3ccccc3C2)S(C)(=O)=O)cc1 | 89 | 91 | 88 | 95 | 83
O=C(NCCCN1CCOCC1)c1cc(-c2ccccc2)on1 | 85 | 64 | 99 | 66 | 91
CCN(CC)Cc1nc2c(c(=O)[nH]1)C1(CCCCC1)Cc1ccccc1-2 | 90 | 78 | 100 | 84 | 59
COc1ccc(CCN2CCC(Nc3nc4ccccc4n3Cc3ccc(F)cc3)CC2)cc1 | 2.1* | 1.0* | 1.9* | 1.2* | 1.5*
CCOc1cc(C(=S)N2CCOCC2)ccc1OC | 96 | 110 | 108 | 102 | 96
CC(C)(C)C(=O)Cn1c(=N)n(Cc2ccccc2)c2ccccc21 | 91 | 83 | 113 | 79 | 38*
CCOC(=O)c1c(Nc2ccc(Cl)cc2)sc(/C=C2\C=Nc3ccccc32)c1O | 46* | 37 | 12* | 14 | 2.7*
CC(C)c1ccc(S(=O)(=O)/N=C2/C=C(Sc3ncn[nH]3)C(=O)c3ccccc32)cc1 | . | 2.1* | . | 11 | .
Cc1cccc(N2C(=O)CCC2=O)n1 | . | 91 | . | 91 | .
SMILES | Lung fibro prol | HCT116 bCat-KO | HUVEC prolif 384 | PTEN del growth | H69AR growth 86K
CNc1ccc(Br)cc(C(=O)/C=C/c2cc(OC)ccc2OC)c1=O | 90 | 7 | 80 | 12 | 0.6*
COc1ccc(NC(=O)N(Cc2ccc3c(c2)OCO3)C2CC(=O)N(c3ccc(OC)cc3)C2=O)cc1 (stereo not drawn) | 97 | 87 | 88 | 83 | 40*
CC1CCC(NC(=O)CC(C)(C)Cc2nc3ccccc3c(=O)[nH]2)CC1 (stereo not drawn) | 97 | 78 | 71 | 82 | 25*
Cn1c(=O)cc(SCC(=O)NCCCN2CCOCC2)c2ccc(Cl)cc21 | 99 | 96 | 99 | 96 | 91
Cc1ccc2c(Cl)cc(Cl)c(OCC(=O)NC(=O)NCc3ccco3)c2n1 | 93 | 86 | 83 | 87 | 30*
Cc1ccccc1-n1ncc2c(SCC(=O)NCc3cccs3)ncnc21 | 79 | 25 | 66 | 22 | 28*
COC(=O)C1=C(C)NC(=O)/C1=C\c1cc(C)n(-c2c(C)cccc2C)c1C | 60 | 76 | 27* | 69 | 46
CCOC(=O)c1cc(C)sc1NC(=O)CCC(=O)O | 99 | 91 | 97 | 103 | 98
CCOC(=O)c1cc(-c2ccccc2)nc2c1c(C)nn2-c1ccccn1 | 66 | 54 | 77 | 38 | 45
CCn1c(SCc2nc3scc(-c4ccccc4)c3c(=O)[nH]2)nnc1-c1ccc(Cl)cc1 | . | 72 | . | 84 | .
CCOC(=O)C1=c2s/c(=C\c3cccnc3)c(=O)n2C(N)=C(C(=O)OC)C1c1cccnc1 (stereo not drawn) | 96 | 94 | 99 | 100 | 81
CC(=Nc1cccc(C)c1)c1sc2ccccc2c1O | 109 | 84 | 86 | 87 | 44
CN1CC=C2C(C#N)=C(N)C(C#N)(C#N)[C@H](c3ccoc3)[C@H]2C1 | 95 | 76 | 104 | 69 | 56
CCCN(CCC)S(=O)(=O)c1ccc(C(=O)Nc2nnc(-c3cc(OC)cc(OC)c3)o2)cc1 | 51 | 15 | 31 | 10 | 16*
Cc1ccc(C)c(N2CCN(CCCNC(=O)Cn3cc4c(n3)CCCCC4)CC2)c1 | 84 | 2.1* | 22* | 1.7* | 50
CCN(CC(=O)Nc1cc(C)nn1-c1nc(C)cc(C)n1)Cc1ccccc1 | 73 | 56 | 51 | 52 | 14*
O=C(NC1CCCCC1)C12CC3CC(C1)CC(n1cncn1)(C3)C2 | . | 102 | . | 92 | .
N#Cc1cnn(-c2ncnc3sc4c(c23)CCCC4)c1N | . | 85 | . | 80 | .
COCCn1nnnc1C(c1cc2cc(C)ccc2[nH]c1=O)N1CCCCCC1 (stereo not drawn) | 104 | 95 | 97 | 106 | 72
CCC(NC(=O)Nc1nnc(C(F)(F)F)s1)(C(F)(F)F)C(F)(F)F | 29* | 2.1* | 23* | 2.5* | 6.0*
O=C(CSc1nc(-c2ccco2)cc(C(F)(F)F)n1)Nc1cccnc1 | 85 | 68 | 69 | 65 | 21*
COc1cc(C(=O)Nc2cccc3cccnc23)cc(OC)c1OC | 96 | 83 | 90 | 77 | 71
O=C(NCC1CCN(c2ccc(S(=O)(=O)N3CCOCC3)cc2)CC1)c1ccc(Cl)cc1 | 86 | 62 | 88 | 57 | 35*
CC1CCCC(C)N1S(=O)(=O)c1ccc(S(=O)(=O)NCc2ccccc2)cc1 (stereo not drawn) | 46* | 58 | 90 | 41 | 36*
CCOc1cc(-c2noc(-c3ccncc3)n2)cc(Br)c1OC | 109 | 89 | 65 | 85 | 20*
SMILES | Lung fibro prol | HCT116 bCat-KO | HUVEC prolif 384 | PTEN del growth | H69AR growth 86K
Cn1c(N2CCCCC2)nc2c1c(=O)n(Cc1cccc(Br)c1)c(=O)n2C | 98 | 90 | 99 | 67 | 34*
Cc1ccc(C(=O)N/N=C/c2cc(C)n(-c3ccc(Br)cc3)c2C)cc1[N+](=O)[O-] | . | 89 | . | 87 | .
COC(=O)c1ccc2c(c1)C(C)(C)C(/C=C/c1ccccc1O)=[N+]2C | . | 2.4* | . | 1.8* | .
N#CC1=C(N)n2c(s/c(=C\c3ccco3)c2=O)=C(C#N)C1c1ccco1 (stereo not drawn) | 92 | 91 | 75 | 90 | 38*
Clc1ccc(-c2ccc(/C=N/Nc3cc(N4CCOCC4)nc(N4CCOCC4)n3)o2)cc1 | 74 | 42 | 13* | 39 | 30*
CCC(=O)OCCNc1cc(Sc2nccn2C)c2nonc2c1[N+](=O)[O-] | . | 1.6* | . | 1.7* | .
COC(=O)c1ccc(C(=O)OC)c(NS(C)(=O)=O)c1 | 97 | 100 | 100 | 92 | 1.4*
